# Experimental data: ChEMBL document CHEMBL1125486, “Inhibitors of blood platelet cAMP phosphodiesterase. 3. 1,3-Dihydro-2H-imidazo[4,5-b]quinolin-2-one derivatives with enhanced aqueous solubility” (J Med Chem, 1992)
# Experiments:
# [1] = Aqueous solubility; format: physicochemical; conditions: water; read-out: S
# Method in brief: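 Water (0.5 mL) added to 10 mg compound at room temperature, diluted up to […] unless dissolution occurred.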
# Phosphodiesterase 3 [2] = molecular target: T1, Phosphodiesterase 3 (Homo sapiens, UniProt Q14432+Q13370); assay: Inhibition of human platelet c-AMP phosphodiesterase PDE 3
# Homo sapiens [3] = species on record: Homo sapiens; assay: Inhibition of ADP-induced aggregation of human platelets; format: functional
# Phosphodiesterase 3 [4] = molecular target: T1, Phosphodiesterase 3; assay: Inhibition of human platelet cAMP Phosphodiesterase PDE 3
# Method in brief: (§1)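 Human platelet cAMP PDE enzyme preparation; IC50 read from plots of cAMP hydrolysis against compound concentration; mean of duplicate determinations; BMY 20844 positive control.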
# Oryctolagus cuniculus [5] = species on record: Oryctolagus cuniculus; assay: Inhibition of laser induced thrombus formation in microvasculature of rabbit ear chamber; format: functional, organism-based
# Method in brief: (§2)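 Conscious rabbits, laser-induced microvessel thrombosis, oral dosing; 10 trials 2 h post-dose compared with 10 predose trials in same rabbit; mean thrombus area, % inhibition; at least three rabbits per compound.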
# Oryctolagus cuniculus [6] = assay: Inhibition of laser induced thrombus formation in microvasculature of rabbit ear chamber at a peroral dose of 0.1 mg/kg; format: functional; conditions: route oral; method in brief: as §2
# [7] = Solubility in 0.25 N HCl solution; format: physicochemical; conditions: read-out: S
# Method in brief: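 Solubility tested as for water, 0.5 mL solvent on 10 mg solid at room temperature with up to […] dilution, but in 0.25 N HCl solution.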
# Homo sapiens [8] = species on record: Homo sapiens; assay: Inhibition of ADP induced aggregation of human platelets after 15 min of incubation of the drug with PRP prior to the addition of ADP; format: functional; conditions: 0.25 h
# Oryctolagus cuniculus [9] = assay: Inhibition of laser induced thrombus formation in microvasculature of rabbit ear chamber at dose of 0.03 mg/kg; format: functional; method in brief: as §2
# Oryctolagus cuniculus [10] = assay: Inhibition of laser induced thrombus formation in microvasculature of rabbit ear chamber at a dose of 0.3 mg/kg; format: functional; method in brief: as §2
# Oryctolagus cuniculus [11] = assay: Inhibition of laser induced thrombus formation in microvasculature of rabbit ear chamber at a peroral dose of 3 mg/kg; format: functional; conditions: route oral; method in brief: as §2
# Oryctolagus cuniculus [12] = assay: Inhibition of laser induced thrombus formation in microvasculature of rabbit ear chamber at a peroral dose of 1 mg/kg; format: functional; conditions: route oral; method in brief: as §2
# Phosphodiesterase 3 [13] = molecular target: T1, Phosphodiesterase 3; assay: Inhibition of human platelet cAMP phosphodiesterase PDE 3; method in brief: as §1
SMILES,solubility [1] [µg/mL],IC50 (Phosphodiesterase 3 [2]) [nM],EC50 (Homo sapiens [3]) [nM],further results
Oc1nc2cc3cc(N4CCN(c5ccccc5)CC4)ccc3[nH]c-2n1,< 10000,5000,8060,–
O=C(CCCOc1ccc2[nH]c3nc(O)nc-3cc2c1)N1CCN(Cc2cccc(C(F)(F)F)c2)CC1,2000,9,920,–
O=C1CN2Cc3cc(OCCCC(=O)N4CCN(CC5CCCCC5)CC4)ccc3N=C2N1,> 5000,6,7230,–
O=C1CN2Cc3cc(OCCCC(=O)N4CCN(Cc5ccccc5)CC4)ccc3N=C2N1,> 5000,8,4150,–
CN1CCCC1CCNC(=O)CCCOc1ccc2[nH]c3nc(O)nc-3cc2c1 (stereo not given),–,20,79800,solubility [7]: > 10000 µg/mL
CC(C)(C)OC(=O)N1CCN(C(=O)CCCOc2ccc3[nH]c4nc(O)nc-4cc3c2)CC1,< 10000,0.3,270,–
COc1ccc(C(=O)N2CCN(c3ccc4[nH]c5nc(O)nc-5cc4c3)CC2)cc1OC,< 10000,–,37900,–
Oc1nc2cc3cc(N4CCOCC4)ccc3[nH]c-2n1,< 10000,20,250,–
Oc1nc2cc3cc(N4CCCC4)ccc3[nH]c-2n1,< 10000,–,2030,–
O=C(CCCOc1ccc2[nH]c3nc(O)nc-3cc2c1)NC1CCN(Cc2ccccc2)CC1,> 20000,0.7,3700,–
O=C(O)C1CCN(c2ccc3[nH]c4nc(O)nc-4cc3c2)CC1,< 10000,20,30200,–
O=C(CCCCOc1ccc2[nH]c3nc(O)nc-3cc2c1)N1CCN(Cc2ccccc2)CC1,> 10000,0.08,47,–
COC(=O)C1CCN(c2ccc3[nH]c4nc(O)nc-4cc3c2)CC1,< 10000,–,280,–
CCOC(=O)N1CCN(c2ccc3[nH]c4nc(O)nc-4cc3c2)CC1,< 10000,700,3520,–
CN(C(=O)C1CCN(c2ccc3[nH]c4nc(O)nc-4cc3c2)CC1)C1CCCCC1,< 10000,–,> 37000,–
Oc1nc2cc3cc(N4CCCCC4)ccc3[nH]c-2n1,> 10000,–,900,inhibition in vivo at 3 mg/kg (Oryctolagus cuniculus [11]): 59%; inhibition in vivo at 1 mg/kg (Oryctolagus cuniculus [12]): 32%
O=C(CCCOc1ccc2[nH]c3nc(O)nc-3cc2c1)N1CCN(C(c2ccccc2)c2ccccc2)CC1,< 10000,3,62,–
CN(CCc1ccccn1)C(=O)CCCOc1ccc2[nH]c3nc(O)nc-3cc2c1,> 10000,4.5,12400,–
O=C(CCCOc1ccc2[nH]c3nc(O)nc-3cc2c1)N1CCN(C(c2ccc(F)cc2)c2ccc(F)cc2)CC1,< 10000,0.3,130,–
O=C(c1ccccc1)N1CCN(c2ccc3[nH]c4nc(O)nc-4cc3c2)CC1,< 10000,600,6820,–
O=C(CCCOc1ccc2[nH]c3nc(O)nc-3cc2c1)N1CCN(Cc2ccc3c(c2)OCO3)CC1,10000,0.9,330,–
O=C(CCCOc1ccc2[nH]c3nc(O)nc-3cc2c1)N1CCN(c2cccc(C(F)(F)F)c2)CC1,< 10000,0.6,720,–
O=C(CCCOc1ccc2[nH]c3nc(O)nc-3cc2c1)N1CCN(Cc2ccc(C(F)(F)F)cc2)CC1,< 10000,0.4,2110,–
O=C(CCCOc1ccc2[nH]c3nc(O)nc-3cc2c1)N1CCN(CCc2ccccc2C(F)(F)F)CC1,< 10000,0.3,110,–
CCN(CC)c1ccc2[nH]c3nc(O)nc-3cc2c1,> 10000,–,1420,IC50 (Phosphodiesterase 3 [13]): 70 nM
Cn1c(O)nc2nc3ccc(OCCCC(=O)N4CCN(Cc5ccccc5)CC4)cc3cc21,> 10000,30,> 59100,–
O=C(CCCOc1ccc2[nH]c3nc(O)nc-3cc2c1)NC1CN2CCC1CC2 (stereo not given),> 10000,40,12400,–

# Continued, in another order:
solubility [1] [µg/mL],IC50 (Phosphodiesterase 3 [2]) [nM],EC50 (Homo sapiens [3]) [nM],SMILES,further results
> 10000,1,430,CCC(CC)CN1CCN(C(=O)CCCOc2ccc3[nH]c4nc(O)nc-4cc3c2)CC1,–
> 10000,–,> 56500,O=C(CCCOc1ccc2[nH]c3nc(O)nc-3cc2c1)N1CCN(CC(=O)N2CCCC2)CC1,IC50 (Phosphodiesterase 3 [4]): 6 nM
> 10000,0.03,51,O=C(CCCCOc1ccc2[nH]c3nc(O)nc-3cc2c1)N1CCN(CC2CCCCC2)CC1,IC50 (Oryctolagus cuniculus [5]): 0.03 mg/kg; inhibition in vivo at 0.1 mg/kg (Oryctolagus cuniculus [6]): > 50%
> 10000,3,520,COc1ccc(CN2CCN(C(=O)CCCOc3ccc4[nH]c5nc(O)nc-5cc4c3)CC2)cc1,–
> 20000,4,4500,O=C(CCCOc1ccc2[nH]c3nc(O)nc-3cc2c1)NCCN1CCCCC1,–
< 10000,0.2,54,O=C(CCCOc1ccc2[nH]c3nc(O)nc-3cc2c1)N1CCN(CCC2CCCCC2)CC1,–
> 10000,7,1220,O=C(CCCOc1ccc2[nH]c3nc(O)nc-3cc2c1)N1CCN(c2ncccn2)CC1,–
> 10000,0.7,2020,O=C(CCCOc1ccc2[nH]c3nc(O)nc-3cc2c1)N1CCN(CC2CCCCO2)CC1 (stereo not given),–
< 10000,0.4,680,CCCC(CCC)CN1CCN(C(=O)CCCOc2ccc3[nH]c4nc(O)nc-4cc3c2)CC1,–
> 10000,0.7,380,O=C(CCCOc1ccc2[nH]c3nc(O)nc-3cc2c1)N1CCN(Cc2ccsc2)CC1,–
< 10000,2,170,O=C(CCCOc1ccc2[nH]c3nc(O)nc-3cc2c1)N1CCN(Cc2ccc(Cl)cc2)CC1,–
> 10000,0.4,510,O=C(CCCOc1ccc2[nH]c3nc(O)nc-3cc2c1)N1CCN(CC2CCCCC2)CC1,IC50 (Homo sapiens [8]): 100 nM
> 10000,0.7,–,O=C(CCCOc1ccc2[nH]c3nc(O)nc-3cc2c1)N1CCN(Cc2ccccc2)CC1,inhibition in vivo at 0.03 mg/kg (Oryctolagus cuniculus [9]): 41%; inhibition in vivo at 0.3 mg/kg (Oryctolagus cuniculus [10]): 64%; inhibition in vivo at 0.1 mg/kg (Oryctolagus cuniculus [6]): 50%
> 10000,80,> 58100,Cn1c(O)nc2nc3ccc(OCCCC(=O)N4CCN(CC5CCCCC5)CC4)cc3cc21,–
> 10000,2,2440,CCOC(=O)CN1CCN(C(=O)CCCOc2ccc3[nH]c4nc(O)nc-4cc3c2)CC1,–
> 10000,5,670,O=C(CCCOc1ccc2[nH]c3nc(O)nc-3cc2c1)N1CCN(c2ccccn2)CC1,–
> 10000,1,2430,CC(C)CN1CCN(C(=O)CCCOc2ccc3[nH]c4nc(O)nc-4cc3c2)CC1,–
> 10000,7,20800,COCCN1CCN(C(=O)CCCOc2ccc3[nH]c4nc(O)nc-4cc3c2)CC1,–
> 10000,2,530,O=C(CCCOc1ccc2[nH]c3nc(O)nc-3cc2c1)N1CCN(Cc2ccc(F)cc2)CC1,–
> 10000,0.7,380,O=C(CCCOc1ccc2[nH]c3nc(O)nc-3cc2c1)N1CCN(Cc2cccs2)CC1,–
< 10000,0.2,290,O=C(CCCOc1ccc2[nH]c3nc(O)nc-3cc2c1)N1CCN(CC2CCCCCC2)CC1,–
> 20000,7,8900,CN1CCN(C(=O)CCCOc2ccc3[nH]c4nc(O)nc-4cc3c2)CC1,–
> 10000,0.9,750,O=C(CCCOc1ccc2[nH]c3nc(O)nc-3cc2c1)N1CCN(C2CCCCCC2)CC1,–
> 10000,0.6,710,O=C(CCCCCOc1ccc2[nH]c3nc(O)nc-3cc2c1)N1CCN(CC2CCCCC2)CC1,–
> 10000,40,53700,O=C(CCCOc1ccc2[nH]c3nc(O)nc-3cc2c1)N1CCNCC1,–
> 10000,0.5,1300,O=C(CCCOc1ccc2[nH]c3nc(O)nc-3cc2c1)N1CCN(CC2CCCC2)CC1,–
> 10000,5,11400,O=C(CCCOc1ccc2[nH]c3nc(O)nc-3cc2c1)N1CCC(N2CCCCC2)CC1,–
< 10000,2,50,O=C(CCCOc1ccc2[nH]c3nc(O)nc-3cc2c1)N1CCN(c2ccccc2)CC1,–
< 10000,2,190,O=C(CCCOc1ccc2[nH]c3nc(O)nc-3cc2c1)N1CCN(CCc2ccccc2)CC1,–
